Inconclusive results are not listed.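 The calls were made as follows, unless noted: active = viability at or below 27.92% in each of two runs, the all-compound median minus 4 SD; inconclusive = no clear call, values can overlap the other calls; inactive = the rest.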
How the values were obtained:
[1] = S. cerevisiae growth inhibition in permissive medium (OD615), pilot counter-assay for S. cerevisiae lifespan shortening project, permissive growth control (AID 705;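 active = growth inhibition above 25% in both replicates, a cutoff set 3 SD above the mean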); conditions: OD615, 24 h, at 10 µM, active compounds read high
Outline: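 System: Engineered DeaD yeast | Buffer or medium: SC raffinose/galactose permissive medium | Incubation: Cells pre-grown 4 h, then 24 h compound exposure, 30 °C humidified | Measured by: Absorbance (optical density) at 615 nm | Read-out: Reduction in yeast growth (OD615)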

[2] = S. cerevisiae growth inhibition in restrictive medium, OD615, pilot screen, restrictive growth control, yeast lifespan reduction project (AID 706;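 active = growth inhibition above a set limit, 3 SD over mean compound inhibition, in both replicates, cut at about 43% in these data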;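 also: modified DeaD lifespan yeast strain shifted to restrictive glucose medium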); conditions: OD615, 48 h, at 10 µM, active compounds read high
Outline: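 Material: modified S. cerevisiae; Medium: glucose-based CSMM-D restrictive medium; Compound dosing: one concentration, 10 µM final, 0.25% DMSO; Incubation: 48 h compound exposure at 30 °C; Measured by: OD615.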

[3] = doxorubicin toxicity protection in MRP-1 cells – H69AR cells, CellTiter-Glo, duplicate, MRP-1 activator project, pilot screen (AID 807;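 active = viability increase at or above a cutoff of the median across tested compounds plus 3 SD, cut at about 8.5% in these data, passing the limit was not always enough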;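 also: compound pretreatment 18-22 h then 72 h combined with doxorubicin; 0% = doxorubicin alone and 100% = vehicle without doxorubicin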); conditions: H69AR viability with doxorubicin, CellTiter-Glo luminescence; at 10 µM; active compounds read high
[4] = viability of HCT116 without oncogenic beta-catenin – human colon tumor cells, pilot screen (AID 823;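 active = cell viability at or below a set limit in both duplicate runs, the limit being the all-compound median minus 4 SD, cut at about 23% in these data, passing the limit was not always enough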;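 also: 0% = wells killed by 20 µM Hyamine and 100% = untreated DMSO cell wells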); conditions: HCT116 beta-catenin knockout viability, CellTiter-Glo, 60 h; at 10 µM; active compounds read low
[5] = viability of PTEN-null HCT116 cells – cell-based, HCT116 clonal line, CellTiter-Glo, pilot screen (AID 824); conditions: HCT116 PTEN-deleted viability, 60 h, at 10 µM, active compounds read low;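 also: 0% = 20 µM Hyamine control and 100% = vehicle cell control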
[6] = RAM pathway blockade in budding yeast – dse1pr::URA3 reporter, 5-FOA selection, pilot screen (AID 869;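 active = inhibition over a set limit, the all-compound mean plus 3 SD, in both replicate runs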;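 also: 0% = DMSO wells with no growth and 100% = 10 µM 1-NA-PP1 with full growth; RAM network block rescues cells from 5-FOA so hits raise OD615 growth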); conditions: S. cerevisiae dse1pr::URA3 5-FOA growth, OD615, 2 d; at 10 µM; active compounds read high; strain carries analog-sensitive mutant Cbk1 kinase
[7] = RAM signaling pathway blockade in yeast – S. cerevisiae, Pdr1DBD-CYC8 efflux-inhibited sensitized strain, primary screen (AID 1298;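 active = RAM network inhibition above 8.4% in each of two replicates, 3 SD over the compound average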;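 also: 0% = DMSO untreated cells without growth and 100% = 10 µM 1-NA-PP1 full growth; higher means more yeast growth rescued from 5-FOA killing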); conditions: S. cerevisiae cbk1-as DSE1-URA3 strain, 5-FOA growth OD615, 2 d; at 50 µM; active compounds read high

O=C(NCCc1ccc(Cl)cc1)c1cnc2n(c1=O)CCS2
inactive: growth inhibition [1] -1.75% | growth inhibition [2] -8.11% | viability increase [3] 3.85% | viability [4] 95% | viability [5] 92.1% | inhibition [6] 0.37% | RAM network inhibition [7] 9.74%

CCc1cc2c(=O)c(-c3nc4ccccc4[nH]3)coc2c(CN2CCCC(C)C2)c1O (configuration not stated)
inactive: growth inhibition [1] -3.79% | growth inhibition [2] 12.3% | viability increase [3] -0.47% | viability [4] 103% | viability [5] 92.8% | inhibition [6] -0.17% | RAM network inhibition [7] 0.56%

CCN(CC)C(=O)Nc1cnc2ccccc2c1
inactive: growth inhibition [1] -17.2% | growth inhibition [2] -8.12% | viability increase [3] -2.72% | viability [4] 93.5% | viability [5] 96.4% | inhibition [6] 0.115% | RAM network inhibition [7] 5.38%

O=C(CSc1nc2ccccc2c(=O)n1-c1ccccc1)N1CCN(CCO)CC1
inactive: growth inhibition [1] -8.67% | growth inhibition [2] -3.58% | viability increase [3] -2.9% | viability [4] 99.5% | viability [5] 98.6% | inhibition [6] 0.595% | RAM network inhibition [7] 1.04%

O=C(c1cccs1)n1cc(C(=S)N2CCOCC2)c2ccccc21
inactive: growth inhibition [1] -4.95% | growth inhibition [2] -0.915% | viability increase [3] -0.89% | viability [4] 94.2% | viability [5] 88.1% | inhibition [6] 1.71% | RAM network inhibition [7] 4.07%

Cc1cc(C)c2c(N)c(C(=O)Nc3nccs3)sc2n1
inactive: growth inhibition [1] 0.355% | growth inhibition [2] 16.4% | viability increase [3] -5.52% | viability [4] 87.8% | viability [5] 90.5% | inhibition [6] 2% | RAM network inhibition [7] -0.11%

Cn1c(NC(=O)CCC2CCCCC2)cc(=O)n(C)c1=O
inactive: growth inhibition [1] -1.97% | growth inhibition [2] -10.8% | viability increase [3] 2.29% | viability [4] 92.9% | viability [5] 83.6% | inhibition [6] 0.52% | RAM network inhibition [7] -1.2%

CNc1ccc(OC(F)F)cc1C(=O)c1ccccc1
inactive: growth inhibition [1] 12.9% | growth inhibition [2] -4.32% | viability increase [3] -2.34% | viability [4] 89.8% | viability [5] 92.9% | inhibition [6] 0.685% | RAM network inhibition [7] 2.22%

C=CCn1c(-c2ccco2)n[nH]c1=S
inactive: growth inhibition [1] 2.98% | growth inhibition [2] -4.35% | viability increase [3] -1.3% | viability [4] 110% | viability [5] 97.6% | inhibition [6] 1.58% | RAM network inhibition [7] 2.89%

Cc1csc(NC(=O)C(CC(C)C)NS(=O)(=O)c2ccc3c(c2)oc(=O)n3C)n1 (configuration not stated)
inactive: growth inhibition [1] 2.94% | growth inhibition [2] -3.39% | viability increase [3] -0.77% | viability [4] 103% | viability [5] 106% | inhibition [6] 1.33% | RAM network inhibition [7] 2.74%

Cc1cccc(-n2ncc3c(N4CCC(C)CC4)ncnc32)c1
inactive: growth inhibition [1] -5.82% | growth inhibition [2] 10.6% | viability increase [3] 4.21% | viability [4] 81.4% | viability [5] 82.9% | inhibition [6] -0.31% | RAM network inhibition [7] 1.32%

CC(C)Oc1cc(O)c2c(=O)c(-c3ccc(O)cc3)coc2c1
inactive: growth inhibition [1] -14.2% | growth inhibition [2] -15.1% | viability increase [3] -6.33% | viability [4] 79.8% | viability [5] 64.5% | inhibition [6] 0.605% | RAM network inhibition [7] -3.3%

NC(=O)SCC(=O)Nc1ccc(Cl)c(Cl)c1
inactive: growth inhibition [1] -0.33% | growth inhibition [2] 4.16% | viability increase [3] -7.83% | viability [4] 38% | viability [5] 42.8% | inhibition [6] 2.52% | RAM network inhibition [7] 4.56%

O=C(NCCn1ccc2ccccc21)c1ccc(S(=O)(=O)N2CCCCC2)cc1
inactive: growth inhibition [1] -12.5% | growth inhibition [2] -22.4% | viability increase [3] -5.02% | viability [4] 79.6% | viability [5] 71.1% | inhibition [6] 0.45% | RAM network inhibition [7] 4.77%

O=C(O)c1cc(-c2ccc(Cl)cc2)n[nH]1
inactive: growth inhibition [1] -6.99% | growth inhibition [2] 0.335% | viability increase [3] -0.39% | viability [4] 100% | viability [5] 96% | inhibition [6] 0.27% | RAM network inhibition [7] 0.61%

CC(=O)c1cccc(NC(=O)c2cc3ccccn3n2)c1
inactive: growth inhibition [1] -5.62% | growth inhibition [2] 4.32% | viability increase [3] -2.31% | viability [4] 99% | viability [5] 95.8% | inhibition [6] 0.705% | RAM network inhibition [7] -0.31%

CCOC(=O)c1c(C)oc2cc(Br)c(OC(=O)N3CCOCC3)cc12
inactive: growth inhibition [1] -10.9% | growth inhibition [2] -3.17% | viability increase [3] -0.62% | viability [4] 88% | viability [5] 88.8% | inhibition [6] 0.13% | RAM network inhibition [7] 1.4%

Cc1nn(-c2ccccc2)c(C)c1C(=O)OCC(=O)Nc1ccc2c(c1)OCO2
inactive: growth inhibition [1] -15.6% | growth inhibition [2] -15.7% | viability increase [3] -0.97% | viability [4] 95.3% | viability [5] 92.9% | inhibition [6] 3.68% | RAM network inhibition [7] 3.09%

CCN1CCN(C(=O)Cn2c(=O)sc3ccccc32)CC1
inactive: growth inhibition [1] -10.6% | growth inhibition [2] 4.76% | viability increase [3] -2.64% | viability [4] 107% | viability [5] 96.6% | inhibition [6] -0.225% | RAM network inhibition [7] 0.05%

O=C(O)c1cc(S(=O)(=O)Nc2ccc3c(c2)OCCO3)c(Cl)cc1Cl
inactive: growth inhibition [1] -5.69% | growth inhibition [2] 3.62% | viability increase [3] -1.04% | viability [4] 95.1% | viability [5] 88.4% | inhibition [6] 2.01% | RAM network inhibition [7] -0.21%

CC(C)COC(=O)c1cc(=O)[nH]c2ccccc12
inactive: growth inhibition [1] -4.92% | growth inhibition [2] -14.4% | viability increase [3] -2.47% | viability [4] 87.4% | viability [5] 84.1% | inhibition [6] 0.855% | RAM network inhibition [7] 0.1%

Cc1cc(NC(=O)CSCCc2ccncc2)no1
inactive: growth inhibition [1] -9.54% | growth inhibition [2] -5.15% | viability increase [3] -0.06% | viability [4] 99.7% | viability [5] 105% | inhibition [6] 0.675% | RAM network inhibition [7] 1.27%

CCOC(=O)C1CCCN(C(=O)Cn2ncc3c(=O)oc4ccc(C)cc4c32)C1 (configuration not stated)
inactive: growth inhibition [1] -11.9% | growth inhibition [2] -24.9% | viability increase [3] -1.41% | viability [4] 106% | viability [5] 95% | inhibition [6] 2.19% | RAM network inhibition [7] 3.43%

CC(=O)Nn1cc2c(=O)n(C)c(=O)n(C)c2c1
inactive: growth inhibition [1] -5.47% | growth inhibition [2] 1.6% | viability increase [3] 0.99% | viability [4] 98.3% | viability [5] 99.7% | inhibition [6] 1.68% | RAM network inhibition [7] 1.13%

CCC(=O)Nc1nc2c(OC)ccc(OC)c2s1
inactive: growth inhibition [1] -2.06% | growth inhibition [2] 0.075% | viability increase [3] -2.87% | viability [4] 97.5% | viability [5] 94.5% | inhibition [6] 1.07% | RAM network inhibition [7] 2.34%

COc1cc(/C=N/n2cnnc2)ccc1OCCOc1ccccc1
inactive: growth inhibition [1] 0.295% | growth inhibition [2] 1.02% | viability increase [3] -3.68% | viability [4] 104% | viability [5] 91.8% | inhibition [6] 3.07% | RAM network inhibition [7] 5.62%

Cc1cnn(-c2ccc3nnc(-c4ccc(Br)cc4)n3n2)c1
inactive: growth inhibition [1] -5.48% | growth inhibition [2] -11.2% | viability increase [3] -4.96% | viability [4] 85.9% | viability [5] 84.1% | inhibition [6] 1.4% | RAM network inhibition [7] 3.52%

CCCCCn1c(N(C)Cc2ccccc2)nc2c1c(=O)[nH]c(=O)n2C
inactive: growth inhibition [1] -4.46% | growth inhibition [2] -2.36% | viability increase [3] -0.81% | viability [4] 74% | viability [5] 69.3% | inhibition [6] 0.435% | RAM network inhibition [7] 1.07%

Cc1ccc(S(=O)(=O)N2CCCC(C(=O)N(Cc3cccs3)C3CC3)C2)cc1 (configuration not stated)
inactive: growth inhibition [1] -7.06% | growth inhibition [2] -14.9% | viability increase [3] -0.66% | viability [4] 61.3% | viability [5] 71.5% | inhibition [6] 0.39% | RAM network inhibition [7] 7.4%

Cc1occc1C(=O)NC(C)CCc1ccccc1 (configuration not stated)
inactive: growth inhibition [1] -7.82% | growth inhibition [2] 2.38% | viability increase [3] -0.95% | viability [4] 91.8% | viability [5] 94.1% | inhibition [6] 3.1% | RAM network inhibition [7] 0.62%

OCCNCCCCCOc1ccc(F)cc1
inactive: growth inhibition [1] -1.2% | growth inhibition [2] -16.2% | viability increase [3] -1.34% | viability [4] 96.2% | viability [5] 94.5% | inhibition [6] 2.19% | RAM network inhibition [7] 0.69%

Cc1ccc(C(=O)NCCn2cc(SCC(=O)Nc3nnc(C)s3)c3ccccc32)cc1
inactive: growth inhibition [1] 5.58% | growth inhibition [2] 24.1% | viability increase [3] 2.91% | viability [4] 62.5% | viability [5] 81.3% | inhibition [6] 1.07% | RAM network inhibition [7] 0.63%

O=C(Nc1nccs1)c1ccc(S(=O)(=O)N2CCCCC2)cc1
inactive: growth inhibition [1] -9.01% | growth inhibition [2] -1.44% | viability increase [3] 0.89% | viability [4] 94% | viability [5] 90% | inhibition [6] 1.73% | RAM network inhibition [7] 5.88%

CCOC(=O)C1CCN(C(=O)CS(=O)Cc2nc(-c3ccc(C)cc3)oc2C)CC1 (configuration not stated)
inactive: growth inhibition [1] 1.66% | growth inhibition [2] 22.5% | viability increase [3] -3.68% | viability [4] 86.3% | viability [5] 84.6% | inhibition [6] 0.32% | RAM network inhibition [7] 7.5%

Cc1ccc(C(=O)N2CCN(C(=O)CN3CCOCC3)C2)cc1
inactive: growth inhibition [1] -4.56% | growth inhibition [2] -13.1% | viability increase [3] -1.25% | viability [4] 95% | viability [5] 97.3% | inhibition [6] -0.175% | RAM network inhibition [7] 0.11%

Cc1cc(C(=O)Nc2nnc(C3CCCCC3)s2)cs1
inactive: growth inhibition [1] -9.12% | growth inhibition [2] 1.04% | viability increase [3] 1.38% | viability [4] 94.7% | viability [5] 101% | inhibition [6] 4.87% | RAM network inhibition [7] 9.03%
